ChEMBL document CHEMBL1127489, “Synthesis of novel N-phosphonoalkyl dipeptide inhibitors of human collagenase” (J Med Chem, 1994)

What follows are compounds tested against T1, Interstitial collagenase (Homo sapiens, UniProt P03956) (assay: Inhibition of degradation of radiolabeled rat skin type I collagen by semipurified human lung fibroblast collagenase).
T1 sequence (P03956 whole entry): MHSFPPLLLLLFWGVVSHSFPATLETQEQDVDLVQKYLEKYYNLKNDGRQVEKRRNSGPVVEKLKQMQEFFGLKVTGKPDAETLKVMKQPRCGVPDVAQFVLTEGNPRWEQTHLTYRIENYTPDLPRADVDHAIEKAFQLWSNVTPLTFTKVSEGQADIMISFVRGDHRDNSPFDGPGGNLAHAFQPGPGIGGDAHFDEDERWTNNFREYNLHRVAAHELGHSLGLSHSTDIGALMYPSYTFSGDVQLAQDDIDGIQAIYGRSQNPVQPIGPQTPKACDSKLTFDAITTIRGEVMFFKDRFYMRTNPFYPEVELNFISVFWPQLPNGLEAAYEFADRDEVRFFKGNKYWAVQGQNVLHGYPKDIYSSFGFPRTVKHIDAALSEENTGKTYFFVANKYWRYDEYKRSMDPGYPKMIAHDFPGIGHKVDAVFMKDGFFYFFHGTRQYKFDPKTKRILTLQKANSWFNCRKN
Summary of the method: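 Collagenase from WI-38 human lung fibroblast culture supernatants, trypsin-activated and semipurified. Substrate was 3H- or 14C-acetylated rat skin type I collagen, 100 μg/tube, added at 4 °C. Enzyme amount set to degrade 70% of collagen. Compounds were dissolved in MeOH by sonication and serially diluted. Incubation ran 1000 min at 37 °C, then centrifugation at 4 °C. Supernatant soluble peptides were scintillation counted.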
For `CC[C@@H](N[C@@H](CC(C)C)C(=O)N[C@@H](CCCCN)C(=O)NC)P(=O)(O)O`, the IC50 was 740 nM. `CNC(=O)[C@H](Cc1ccc(OC)cc1)NC(=O)C(CC(C)C)NC(C)P(C)(=O)O` (stereo not given in full) showed an IC50 greater than 100000 nM. `CC[C@@H](N[C@H](CC(C)C)C(=O)N[C@@H](Cc1ccc(OC)cc1)C(=O)NC)P(=O)(O)O` gave an IC50 of 39300 nM. For `CC[C@H](N[C@H](CC(C)C)C(=O)N[C@@H](Cc1ccccc1)C(=O)NC)P(=O)(O)O`, the IC50 was greater than 10000 nM. With `CC[C@H](N[C@@H](CC(C)C)C(=O)N[C@@H](Cc1ccc(OC)cc1)C(=O)NC)P(=O)(O)O` the IC50 was 470 nM. `CC[C@H](N[C@H](CC(C)C)C(=O)N[C@@H](Cc1ccc(OC)cc1)C(=O)NC)P(=O)(O)O` gave an IC50 of 15600 nM. Work on `CC[C@H](N[C@@H](CC(C)C)C(=O)N[C@@H](CCCCN)C(=O)NC)P(=O)(O)O` yielded an IC50 of 4320 nM. With `CCCCC(NC(CC(C)C)C(=O)N[C@@H](Cc1ccc(OC)cc1)C(=O)NC)P(=O)(O)O` (stereo not given in full) the IC50 was 41200 nM. `CC[C@H](N[C@@H](CC(C)C)C(=O)N[C@@H](CC(=O)NCCN1CCCC1)C(=O)NC)P(=O)(O)O` gave an IC50 of 1360 nM. With `CC[C@@H](N[C@@H](CC(C)C)C(=O)N[C@@H](Cc1ccccc1)C(=O)NC)P(=O)(O)O` the IC50 was 240 nM. With `CNC(=O)[C@H](Cc1ccc(OC)cc1)NC(=O)[C@H](CC(C)C)N[C@@H](C)P(=O)(O)O` the IC50 was 520 nM. `CC[C@H](N[C@@H](CC(C)C)C(=O)N[C@@H](Cn1cccn1)C(=O)NC)P(=O)(O)O` gave an IC50 of 760 nM. For `CNC(=O)[C@H](Cc1ccccc1)NC(=O)[C@H](CC(C)C)N[C@@H](CCc1ccccc1)P(=O)(O)O`, the IC50 was 400 nM. With `CNC(=O)CP(=O)(O)C[C@@H](CC(C)C)C(=O)N[C@@H](Cc1ccc(OC)cc1)C(=O)NC` the IC50 was 37000 nM. `CC[C@H](N[C@@H](CC(C)C)C(=O)N[C@@H](CCCN(C)C)C(=O)NC)P(=O)(O)O` was tested, and the IC50 was 490 nM. For `CNC(=O)[C@H](Cc1ccc(OC)cc1)NC(=O)[C@H](CC(C)C)N[C@@H](CCNC(=O)OCc1ccccc1)C(=O)O`, the IC50 was 350 nM. `CC[C@@H](N[C@H](CC(C)C)C(=O)N[C@@H](Cc1ccccc1)C(=O)NC)P(=O)(O)O` showed an IC50 greater than 10000 nM. Work on `CC[C@H](N[C@@H](CC(C)C)C(=O)N[C@@H](CCCNC(=N)N)C(=O)NC)P(=O)(O)O` yielded an IC50 of 290 nM. In the case of `CNC(=O)[C@H](Cc1ccc(OC)cc1)NC(=O)[C@H](CC(C)C)N[C@H](C)P(=O)(O)O`, the IC50 is reported as 260 nM. Work on `CNC(=O)[C@H](Cc1ccc(OC)cc1)NC(=O)C(CC(C)C)NC(CC(C)C)P(=O)(O)O` (stereo not given in full) yielded an IC50 of 2900 nM. With `CNC(=O)[C@H](Cc1ccccc1)NC(=O)[C@H](CC(C)C)N[C@H](CCc1ccccc1)P(=O)(O)O` the IC50 was 1820 nM. `CC[C@H](N[C@@H](CC(C)C)C(=O)N[C@@H](Cc1nc2ccccc2[nH]1)C(=O)NC)P(=O)(O)O` was tested, and the IC50 was 150 nM. In the case of `CCCC(NC(CC(C)C)C(=O)N[C@@H](Cc1ccc(OC)cc1)C(=O)NC)P(=O)(O)O` (stereo not given in full), the IC50 is reported as 15700 nM. Compound `CC[C@@H](N[C@@H](CC(C)C)C(=O)N[C@@H](Cc1ccc(OC)cc1)C(=O)NC)P(=O)(O)O` has an IC50 of 300 nM. `CC[C@H](N[C@@H](CC(C)C)C(=O)N[C@@H](Cc1c[nH]c2ccccc12)C(=O)NC)P(=O)(O)O` showed an IC50 of 50 nM. Work on `CNC(=O)[C@H](Cc1ccc(OC)cc1)NC(=O)[C@H](CC(C)C)N[C@H](C)C(=O)O` yielded an IC50 greater than 10000 nM. `CNC(=O)[C@H](Cc1ccccc1)NC(=O)[C@H](CC(C)C)N[C@@H](CC(C)C)P(=O)(O)O` showed an IC50 of 1560 nM. Compound `CC[C@H](N[C@@H](CC(C)C)C(=O)N[C@@H](Cc1ccccc1)C(=O)NC)P(=O)(O)O` has an IC50 of 230 nM. For `CCC(NC(CC(C)C)C(=O)N[C@@H](Cc1ccc(OC)cc1)C(=O)NC)[PH](=O)O` (stereo not given in full), the IC50 was greater than 100000 nM. In the case of `CNC(=O)[C@H](Cc1ccc(OC)cc1)NC(=O)C(CC(C)C)NC(C(C)C)P(=O)(O)O` (stereo not given in full), the IC50 is reported as 2900 nM.
